The text below walks through data of ChEMBL document CHEMBL3228012, “Actinomycin D oxazinones as improved antitumor agents” (1979).

Experiment [1] concerns CCRF-CEM. Put plainly: Antitumor activity against human CCRF-CEM cells assessed as growth inhibition after 48 hrs. The following applies: read-out: ID50 (the source's name). The experiment is classed as functional. The gist of the method:
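Human leukemic lymphoblasts were grown in continuous spinner suspension culture. Compounds were exposed for 48 h. ID50 was taken as the concentration in ng/mL giving 50% growth inhibition.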

Experiment [2] deals with Calf thymus DNA. The experiment can be described thus: Binding affinity to calf thymus DNA in 0.15 M NaCl-0.01 M sodium phosphate buffer at pH 7.3 at 37 degC incubated for 5 mins. Format: nucleic-acid assay. The following applies: Bos taurus. The method, boiled down: (§1)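 Compounds were mixed with calf thymus DNA, and binding was monitored by difference absorption spectra with and without DNA. Binding to DNA was judged from a bathochromic shift of λmax with hypochromicity.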

Experiment [3] concerns Calf thymus DNA. The experiment can be described thus: Binding affinity to calf thymus DNA in 0.15 M NaCl-0.01 M phosphate buffer at pH 7.3 at 37 degC incubated for 30 mins. The following applies: Bos taurus.
For experiment [4], the system named is P388. Put plainly: Antitumor activity against mouse P388 cells allografted in mouse BDF1 mouse assessed as increase in survival time of mouse at 150 ug/kg, ip for 4 days relative to untreated control. The following applies: 96 h.
Experiment [5] has as its system Calf thymus DNA. The experiment can be described thus: Binding affinity to calf thymus DNA in 0.15 M NaCl-0.01 M sodium phosphate buffer at pH 7.3 at 37 degC incubated for 30 mins. Format: nucleic-acid assay. To be noted: Bos taurus. The method, boiled down: as §1
Experiment [6] has as its system Calf thymus DNA. The experiment can be described thus: Binding affinity to calf thymus DNA in 0.01 M phosphate buffer at pH 7 at 20 degC incubated for 5 mins. To be noted: Bos taurus. The experiment is classed as nucleic-acid assay. The gist of the method: as §1
The subject of experiment [7] is P388. Put plainly: Antitumor activity against mouse P388 cells allografted in mouse BDF1 mouse assessed as increase in survival >50 days at 150 ug/kg, ip for 4 days.
Experiment [8] has as its system P388. Put plainly: Antitumor activity against mouse P388 cells allografted in mouse BDF1 mouse assessed as increase in survival time of mouse at 300 ug/kg, ip for 4 days relative to untreated control. To be noted: 96 h.
The test system of experiment [9] is P388. Put plainly: Antitumor activity against mouse P388 cells allografted in mouse BDF1 mouse assessed as increase in survival >50 days at 300 ug/kg, ip for 4 days.
In experiment [10] the test system is P388. The experiment can be described thus: Antitumor activity against mouse P388 cells allografted in mouse BDF1 mouse assessed as survival time of mouse at 150 ug/kg, ip for 4 days (reference value: 11.5 days).
Experiment [11] relates to P388. Put plainly: Antitumor activity against mouse P388 cells allografted in mouse BDF1 mouse assessed as increase in survival >50 days at 75 ug/kg, ip for 4 days.
Experiment [12] has as its system P388. Put plainly: Antitumor activity against mouse P388 cells allografted in mouse BDF1 mouse assessed as complete suppression of tumor on day 307 at 150 ug/kg, ip for 4 days.
For experiment [13], the system named is P388. The experiment can be described thus: Antitumor activity against mouse P388 cells allografted in mouse BDF1 mouse assessed as survival time of mouse at 75 ug/kg, ip for 4 days (reference value: 11.5 days).
The test system of experiment [14] is P388. The experiment can be described thus: Antitumor activity against mouse P388 cells allografted in mouse BDF1 mouse assessed as increase in survival time of mouse at 75 ug/kg, ip for 4 days relative to untreated control. The following applies: 96 h.
The test system of experiment [15] is P388. Put plainly: Antitumor activity against mouse P388 cells allografted in mouse BDF1 mouse assessed as survival time of mouse at 300 ug/kg, ip for 4 days (reference value: 11.5 days).
The subject of experiment [16] is P388. The experiment can be described thus: Antitumor activity against mouse P388 cells allografted in mouse BDF1 mouse assessed as increase in survival time of mouse at 50 ug/kg, ip for 4 days relative to untreated control. To be noted: 96 h.
The subject of experiment [17] is P388. The experiment can be described thus: Antitumor activity against mouse P388 cells allografted in mouse BDF1 mouse assessed as increase in survival >50 days at 50 ug/kg, ip for 4 days.
Experiment [18] concerns P388. Put plainly: Antitumor activity against mouse P388 cells allografted in mouse BDF1 mouse assessed as survival time of mouse at 50 ug/kg, ip for 4 days (reference value: 11.5 days).

Values after ≈ are worked out from the molar mass of the structure shown. Active and inactive are the calls of the source. No cut-off for these calls is given here. Starred links: 1 amine or outer side, 2 acyl side, 3 side chain; linkers in the order of their positions; H or OH if unused. Positions of bridges follow the written chain, without caps; N, C: chain ends. Non-standard residues stand in square brackets, D forms with d. Residues, ends and D or L forms follow the SMILES beside them. Chains are numbered I, II in the order given. Actinocin(1to9) = Cc1c2oc3c(C)ccc(C(=O)[*:2])c3nc-2c(C(=O)[*:1])c(N)c1=O; NMeV = CN[C@H](C(=O)O)C(C)C; Sar = CNCC(=O)O

Regarding `Cc1ccc(C(=O)N[C@@H]2C(=O)N[C@H](C(C)C)C(=O)N3CCC[C@H]3C(=O)N(C)CC(=O)N(C)[C@@H](C(C)C)C(=O)O[C@@H]2C)c2c1Oc1c(c(C(=O)N[C@@H]3C(=O)N[C@H](C(C)C)C(=O)N4CCC[C@H]4C(=O)N(C)CC(=O)N(C)[C@@H](C(C)C)C(=O)O[C@@H]3C)c3ncc(=O)oc3c1C)N2`, the IC50 in experiment [1] worked out at 0.024 µg/mL (≈ 18.5 nM). The outcome in experiment [2], in experiment [6] and in [7] was inactive. Besides, the outcome in [3] and in experiment [5] was Active. The Percent increase in survival time vs untreated control at 0.15 mg/kg in experiment [4] stood at 169%.

`Cc1ccc(C(=O)N[C@@H]2C(=O)N[C@H](C(C)C)C(=O)N3CCC[C@H]3C(=O)N(C)CC(=O)N(C)[C@@H](C(C)C)C(=O)O[C@@H]2C)c2c1Oc1c(c(C(=O)N[C@@H]3C(=O)N[C@H](C(C)C)C(=O)N4CCC[C@H]4C(=O)N(C)CC(=O)N(C)[C@@H](C(C)C)C(=O)O[C@@H]3C)c3nc(C)c(=O)oc3c1C)N2`: the IC50 in experiment [1] is 0.012 µg/mL (≈ 9.16 nM). For the same molecule, the outcome in [2], in experiment [6] and in experiment [7] was inactive. Besides, the result in experiment [3] and in [5] was Active. Also, in experiment [4], the Percent increase in survival time vs untreated control at 0.15 mg/kg came to 155%.

Consider `Cc1ccc(C(=O)N[C@@H]2C(=O)N[C@H](C(C)C)C(=O)N3CCC[C@H]3C(=O)N(C)CC(=O)N(C)[C@@H](C(C)C)C(=O)O[C@@H]2C)c2c1Oc1c(c(C(=O)N[C@@H]3C(=O)N[C@H](C(C)C)C(=O)N4CCC[C@H]4C(=O)N(C)CC(=O)N(C)[C@@H](C(C)C)C(=O)O[C@@H]3C)c3nc(CC(=O)O)c(=O)oc3c1C)N2`, for which, in [1], the IC50 was 0.012 µg/mL (≈ 8.87 nM). Besides, the outcome in experiment [2], in [6] and in experiment [7] was inactive. Further, the outcome in experiment [3] and in experiment [5] was Active. Moreover, in experiment [4], the Percent increase in survival time vs untreated control at 0.15 mg/kg amounted to 140%.

Consider `Cc1ccc(C(=O)N[C@@H]2C(=O)N[C@H](C(C)C)C(=O)N3CCC[C@H]3C(=O)N(C)CC(=O)N(C)[C@@H](C(C)C)C(=O)O[C@@H]2C)c2c1Oc1c(c(C(=O)N[C@@H]3C(=O)N[C@H](C(C)C)C(=O)N4CCC[C@H]4C(=O)N(C)CC(=O)N(C)[C@@H](C(C)C)C(=O)O[C@@H]3C)c3nc(CCC(=O)O)c(=O)oc3c1C)N2`, for which the IC50 in experiment [1] turned out to be 0.028 µg/mL (≈ 20.5 nM). The survival at 0.3 mg/kg in [8] came out at 159%. Besides, the result in experiment [2], in [9] and in [6] was inactive. Besides, the result in experiment [3] and in experiment [5] was Active.

For `CCc1nc2c(C(=O)N[C@@H]3C(=O)N[C@H](C(C)C)C(=O)N4CCC[C@H]4C(=O)N(C)CC(=O)N(C)[C@@H](C(C)C)C(=O)O[C@@H]3C)c3c(c(C)c2oc1=O)Oc1c(C)ccc(C(=O)N[C@@H]2C(=O)N[C@H](C(C)C)C(=O)N4CCC[C@H]4C(=O)N(C)CC(=O)N(C)[C@@H](C(C)C)C(=O)O[C@@H]2C)c1N3`, the figures for the MST in experiment [10], in [13] and in [15] were 35 days, 29 days and 26 days, respectively. Further, the IC50 in experiment [1] is 0.012 µg/mL (≈ 9.07 nM). The survival at 0.3 mg/kg in experiment [8] came to 126%. In addition, the outcome in experiment [2], in [9], in experiment [11] and in experiment [6] was inactive. Also, the outcome in experiment [3], in [12] and in experiment [5] was Active. In addition, in experiment [4], the Percent increase in survival time vs untreated control at 0.15 mg/kg was 204%. Besides, the survival at 0.075 mg/kg in [14] amounted to 152%.

Regarding `Cc1c2oc3c(C)ccc(C(=O)N[C@@H]4C(=O)N[C@H](C(C)C)C(=O)N5CCC[C@H]5C(=O)N(C)CC(=O)N(C)[C@@H](C(C)C)C(=O)O[C@@H]4C)c3nc-2c(C(=O)N[C@@H]2C(=O)N[C@H](C(C)C)C(=O)N3CCC[C@H]3C(=O)N(C)CC(=O)N(C)[C@@H](C(C)C)C(=O)O[C@@H]2C)c(N)c1=O` [DACTINOMYCIN] (I: T[dV]P[Sar][NMeV] / II: T[dV]P[Sar][NMeV]; ester I:1-I:C, II:1-II:C; linker I:N-II:N via Actinocin(1to9)), in experiment [16], the survival at 0.05 mg/kg was 141%. For the same molecule, the outcome in experiment [17], in experiment [11] and in [7] was inactive. For the same molecule, the MST in [10] amounted to 8 days; in [18], 28 days; in [13], 30 days. Also, the IC50 in experiment [1] stood at 0.01 µg/mL (≈ 7.97 nM). Moreover, the survival at 0.15 mg/kg in [4] is -31%. The survival at 0.075 mg/kg in experiment [14] was determined as 149%.
